In series [1] the test system is Mus musculus. The series can be described thus: Acid-insoluble DNA incorporation in mouse Mecca lymphosarcoma ascite tumor allografted in AKD2F1 mouse assessed per mg of DNA at 2.6 umol, ip after 4 hrs by scintillation counting analysis. In kind it is functional. The gist of the method:
(§1)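 Female AKD2F1 mice (groups of 3) bearing 4-day Mecca lymphosarcoma ascites tumors; 2.6 μmol [35S]nucleoside ip, repeated after 2 h; peritoneal cells washed out 2 h later. Acid-insoluble nucleic acid extracted in 10% NaCl at 100 °C, RNA removed by alkali; DNA digested with DNase I then phosphodiesterase I at 37 °C; paper chromatography, spots counted by scintillation.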

The species entered for series [2] is Mus musculus. The experiment in a line: Acid-soluble DNA incorporation in mouse Mecca lymphosarcoma ascite tumor allografted in AKD2F1 mouse assessed as snake venome 5'-nucleotidase-mediated nucleotide hydrolysis at 2.6 umol after 2 hrs. Type of series: functional. Also on record: scale not given: the % may be the effect or the level left. In outline: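 Female AKD2F1 mice bearing 4-day Mecca lymphosarcoma ascites were used in groups of three. Aliquots of the acid-soluble fraction were digested with crude Crotalus adamanteus venom (phosphodiesterase plus 5'-nucleotidase) for 2 h at 37 °C.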

The species named for series [3] is Mus musculus. The experiment in a line: Acid-soluble DNA incorporation in mouse Mecca lymphosarcoma ascite tumor allografted in AKD2F1 mouse assessed as detection of [35S] in nucleoside per mg of DNA at 2.6 umol after 4 hrs by scintillation counting analysis. In kind it is functional. In outline:
(§2)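 Same mouse dosing as the DNA study: 2.6 μmol [35S]nucleoside ip twice, 2 h apart, to AKD2F1 mice carrying Mecca lymphosarcoma ascites; cells harvested 2 h after the second dose. Acid-soluble fraction chromatographed on paper in 5% KH2PO4 with mercaptoethanol; nucleoside and nucleotide spots scintillation-counted, expressed per mg DNA.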

The subject of series [4] is WIL2. The experiment in a line: Stability in human WIL2 cells assessed as formation of thioguanine. Type of series: ADME, cell-based. The gist of the method: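 WI-L2 cells incubated with labeled nucleoside; [35S]thioguanine formed was measured.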
Series [5] is described as follows: Stability in RPMI 1640 after 20 mins in presence of 10% fetal calf serum. As to conditions: cattle. Type of series: physicochemical. In outline:
(§3)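 Nucleosides incubated without cells in RPMI 1640 containing 10% fetal calf serum or 10% dialyzed horse serum, 20 min or 24 h; cleavage to thioguanine monitored.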

Series [6] concerns WIL2. The experiment in a line: Antiproliferative activity against human WIL2 cells assessed as decrease in cell number at 100 to 300 uM measured every 24 hrs by electronic particle counting analysis in presence of 10% dialyzed horse serum. In kind it is functional, cell-based. The gist of the method:
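WI-L2 cells in RPMI 1640 + 10% dialyzed horse serum with penicillin/streptomycin; log-phase cells (2×10^5/mL) mixed 1:1 with double-strength drug medium at several concentrations, duplicate cultures, counted every 24 h by electronic particle counter.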

The species entered for series [7] is Mus musculus. The experiment in a line: Acid-soluble DNA incorporation in mouse Mecca lymphosarcoma ascite tumor allografted in AKD2F1 mouse assessed as wheat germ 3'-nucleotidase-mediated nucleotide hydrolysis at 2.6 umol after 1 hr. In kind it is functional. Also on record: scale not given: the % may be the effect or the level left. The gist of the method: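 Acid-soluble fraction from mice dosed ip with 2.6 μmol [35S]nucleoside twice, 2 h apart. Aliquot treated with nucleotidase-free phosphodiesterase (pH 8.6, 1 h, 37 °C), then wheat germ 3'-nucleotidase (4 units, pH 5, 1 h, 37 °C); separated by paper chromatography and counted.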

The species named for series [8] is Mus musculus. The experiment in a line: Acid-insoluble DNA incorporation in mouse Mecca lymphosarcoma ascite tumor allografted in AKD2F1 mouse assessed as detection of [35S] in nucleotide at 2.6 umol after 4 hrs by scintillation counting analysis. In kind it is functional. In outline: as §1
For series [9], the species on record is Mus musculus. The series can be described thus: Acid-insoluble DNA incorporation in mouse Mecca lymphosarcoma ascite tumor allografted in AKD2F1 mouse assessed as detection of [35S] in nucleoside at 2.6 umol after 4 hrs by scintillation counting analysis. In kind it is functional. In outline: as §1
Series [10] in a line: Stability in RPMI 1640 assessed as formation of thioguanine after 24 hrs in presence of 10% dialyzed horse serum. In kind it is physicochemical. In outline:
as §3

Series [11] in a line: Stability in RPMI 1640 after 24 hrs in presence of 10% fetal calf serum. In kind it is physicochemical. The following applies: cattle. In outline: as §3
Series [12] is filed under the species Mus musculus. The series can be described thus: Acid-soluble DNA incorporation in mouse Mecca lymphosarcoma ascite tumor allografted in AKD2F1 mouse assessed as detection of [35S] in nucleotide per mg of DNA at 2.6 umol after 4 hrs by scintillation counting analysis. In kind it is functional. In outline:
as §2

Calls of active or inactive are those of the source. The rule behind the calls is not given here.

Activity and Stability data for three compounds are collected here from ChEMBL document CHEMBL3228020, “Improved antitumor effects in 3'-branched homologues of 2'-deoxythioguanosine. Synthesis and evaluation of thioguanine nucleosides of 2,3-dideoxy-3-(hydroxymethyl)-D-erythro-pentofuranose” (J Med Chem, 1979).

For the compound `Nc1nc2c(ncn2[C@@H]2C[C@H](O)[C@@H](CO)O2)c(=S)[nH]1`, the Activity came to 0.84 nmol in [1]; 95.7% in series [2]; 10.4 nmol in series [3]; 2% in [7]; 40% in series [8]; 60% in series [9]. For the same compound, the Activity in series [12] is 6.4 nmol. Also, the Stability entry was “Stable” in [4], “Stable” in [5], “Stable” in series [10] and “Unstable” in series [11]. Moreover, in series [6], the outcome was Active.

Regarding `Nc1nc2c(ncn2[C@@H]2C[C@H](CO)[C@@H](CO)O2)c(=S)[nH]1`, the Activity in series [1] was 2.42 nmol; in series [2], 95.2%; in series [3], 15.6 nmol; in series [7], 0%; in series [8], 9%; in series [9], 91%. Besides, the Activity in series [12] turned out to be 29.8 nmol. Further, the Stability result was “Stable” in series [4], “Stable” in series [5], “Stable” in series [10] and “Unstable” in series [11]. Moreover, the outcome in series [6] was Active.

Regarding `Nc1nc2c(ncn2[C@H]2C[C@H](CO)[C@@H](CO)O2)c(=S)[nH]1`, the Activity in [1] amounted to 2.36 nmol; in series [2] it was 94.8%; in series [3], 29.1 nmol; in [7], 0%; in series [8], 10%; in series [9], 90%. The Activity in [12] was determined as 30.3 nmol. In addition, the Stability entry was “Stable” in series [4], “Stable” in series [5], “Stable” in series [10] and “Unstable” in series [11].
